Values joined by “and” are separate entries in the source; they are usually repeats but may differ in a detail not shown here. Identical values can stand only once. Like-named read-outs stand apart in the source and are kept apart here. Blank lines part the entries; values can stand above or below the compound they belong to.
Assays:
Cyp3a2 = experiment: RT-qPCR mRNA expression in small intestine and liver; format: in vivo, rats; settings: KET 75 mg/kg i.g. 7 days, vs control, P<0.001
Cyp3a1 = experiment: as above; format: in vivo, rats; settings: KET 75 mg/kg i.g. 7 days, vs control, P<0.001
P-gp = experiment: Western blot protein expression in small intestine and liver; format: in vivo, rats; settings: rat, in vivo
Mdr1 = experiment: RT-qPCR mRNA expression in small intestine and liver; format: in vivo, rats; settings: VER 4 mg/kg i.g. 7 days, vs control, P<0.001
Summary of the method: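 Rats, 3 per group, dosed once daily for 7 days: phosphate buffer 5 ml/kg i.v., test compound 2.5/5/10 mg/kg i.v. in phosphate buffer, ketoconazole 75 mg/kg i.g. in olive oil, or verapamil 4 mg/kg i.g. in water. Olive oil 5 ml/kg gavaged 30 min after day-7 dose. Killed 24 h post-dose after overnight fast; liver and intestinal mucosa snap-frozen. qPCR: 40 cycles, 58°C annealing; 2−ΔΔCq.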

[1] = healthy volunteers, cited from earlier work

decrease in Cyp3a2 mRNA expression (Cyp3a2; liver): 87.39%
decrease in Cyp3a2 mRNA expression (Cyp3a2; small intestine): 70.09%
decrease in Cyp3a1 mRNA expression (Cyp3a1; liver): 78.64%
decrease in Cyp3a1 mRNA expression (Cyp3a1; small intestine): 78.27%
Structure (SMILES): CC(=O)N1CCN(c2ccc(OCC3COC(Cn4ccnc4)(c4ccc(Cl)cc4Cl)O3)cc2)CC1 (stereo not shown) [KET, ketoconazole, reference compound]

Structure (SMILES): COc1ccc(CCN(C)CCCC(C#N)(c2ccc(OC)c(OC)c2)C(C)C)cc1OC (stereo not shown) [VER, verapamil, reference compound]
decrease in P-gp protein expression (P-gp): 85.02% and 84.54%
decrease in Mdr1 mRNA expression (Mdr1; liver): 84.33%
decrease in Mdr1 mRNA expression (Mdr1; small intestine): 65.32%

Structure (SMILES): O=c1c(O)c(-c2ccc(O)c(O)c2)oc2cc(O)cc(O)c12 [quercetin]
increase in AUC of CsA ([1]; CsA 30 min following quercetin administration): 36%
increase in AUC of CsA ([1]; CsA 3 days following quercetin administration): 47%
increase in AUC of CsA ([1]; co-administration of quercetin (5 mg/kg) and CsA): 18%

— article PMC6102747 (Molecular Medicine Reports, 2018)
